Data from ChEMBL document CHEMBL4270555, “Synthesis and biological evaluation of magnolol derivatives as melatonergic receptor agonists with potential use in depression” (Eur J Med Chem, 2018).
Activity calls are given as the source filed them. The calls are words filed in the database; no cut-off is given here.

Tests used:
Mus musculus [1] = test: Antidepressant activity in po dosed Kunming mouse assessed as decrease in immobility duration by forced swim test; type: functional, organism-based
Procedure, shortened: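 Male Kunming mice (18–20 g) given 10, 20 or 40 mg/kg orally; fluoxetine and agomelatine 20 mg/kg as references. Each mouse swam 6 min in a cylinder (25 × 15 cm) holding 10 cm of water at 25 ± 1 °C. Immobility over the last 4 min was scored by video tracking; n = 10, mean ± SEM versus vehicle.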

Mus musculus [2] = test: Antidepressant activity in po dosed Kunming mouse assessed as decrease in immobility time by tail suspension test; type: functional; conditions: read-out: MED
Procedure, shortened: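 Male Kunming mice dosed orally at 10, 20 or 40 mg/kg, with fluoxetine and agomelatine 20 mg/kg as references. Mice were hung by the tail with tape about 1 cm from the tip, 50 cm above a box, for 6 min, isolated from sound and view. Immobility in the last 4 min was video-tracked; n = 10, mean ± SEM.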

Mus musculus [3] = test: Effect on 5-hydroxytryptamine level in Kunming mouse hippocampus at 40 mg/kg, po treated for 7 days by HPLC-ECD analysis; type: functional, organism-based
Procedure, shortened: (§1)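 Male Kunming mice (18–20 g) given vehicle or 40 mg/kg for 7 days, then killed by cervical dislocation. Frontal cortex, hippocampus, striatum, hypothalamus and thalamus dissected on ice, homogenized in ice-cold 0.2 M perchloric acid with 0.1 mM EDTA, centrifuged 15,000 rpm, 20 min, 4 °C. Supernatant analysed by HPLC-ECD at +0.50 V; phosphate/octanesulfonate mobile phase pH 3.0 with 12% methanol. Levels in ng/g, mean ± SEM.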

Mus musculus [4] = test: Increase in 5-hydroxyindole-3-acetic acid level in Kunming mouse hypothalamus at 40 mg/kg, po treated for 7 days by HPLC-ECD analysis; type: functional, organism-based; procedure, shortened: as §1
Mus musculus [5] = test: Increase in ratio of 5-hydroxyindole-3-acetic acid to 5-hydroxytryptamine level in Kunming mouse frontal cortex at 40 mg/kg, po treated for 7 days by HPLC-ECD analysis; type: functional, organism-based; procedure, shortened: as §1
Mus musculus [6] = test: Decrease in dopamine level in Kunming mouse thalamus at 40 mg/kg, po treated for 7 days by HPLC-ECD analysis; type: functional, organism-based
Procedure, shortened: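 Male Kunming mice received vehicle or 40 mg/kg for 7 days, then were killed by cervical dislocation and the brain regions dissected on ice. Tissue was homogenized in ice-cold 0.2 M perchloric acid with 0.1 mM EDTA and centrifuged at 15,000 rpm, 20 min, 4 °C. Supernatant was analyzed by HPLC-ECD (+0.50 V; phosphate/octanesulfonate mobile phase, pH 3.0). Results in ng/g, mean ± SEM.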

Mus musculus [7] = test: Increase in 4-hydroxy-3-methoxyphenylacetic acid level in Kunming mouse hypothalamus at 40 mg/kg, po treated for 7 days by HPLC-ECD analysis; type: functional, organism-based; procedure, shortened: as §1
Rattus norvegicus [8] = test: Toxicity in Sprague-Dawley rat assessed as ulceration at 2000 mg/kg, po measured over 4 hrs; type: organism-based; conditions: in vivo
Procedure, shortened: (§2)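 Acute oral toxicity run per OECD 425 in adult SD rats (180–220 g). Six animals per group: vehicle control (0.5% CMC-Na, oral), male rats and female rats each dosed orally at 2000 mg/kg. Animals were watched continuously for the first 4 h for behavior, breathing, cutaneous signs (irritation, ulceration, caustic injury, skin rashes), sensory nervous and gastrointestinal effects. Later checks were hourly for 24 h, then every 6 h for 48 h.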

Rattus norvegicus [9] = test: Toxicity in Sprague-Dawley rat assessed as skin rashes at 2000 mg/kg, po measured over 4 hrs; type: organism-based; conditions: in vivo; procedure, shortened: as §2
[10] = Drug metabolism in Sprague-Dawley rat plasma assessed as 5'-(1-hydroxyallyl)-5-propyl-2'-((2S,3R,4S,5S,6R)-3,4,5-trihydroxy-6-(hydroxymethyl)tetrahydro-2H-pyran-2-yloxy)biphenyl-2-yl hydrogen sulfate formation at 100 mg/kg, po by UPLC-IT-TOF-MS analysis; type: ADME, organism-based; conditions: in vivo
Procedure, shortened: (§3)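 Rats (n = 6) housed in metabolic cages received 100.0 mg/kg orally; controls received 0.5% CMC-Na. Plasma, urine and faeces were collected and analyzed by LC-IT-TOF-MS on a C18 column at 30 °C. Gradient 5–100% acetonitrile with 0.05% formic acid over 18 min at 0.2 mL/min; positive and negative ion MS/MS.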

[11] = Drug metabolism in Sprague-Dawley rat feces assessed as (2S,3S,4S,5R,6S)-6-(5'-allyl-5-(1-hydroxyallyl)-2'-((2S,3R,4S,5S,6R)-3,4,5-trihydroxy-6-(hydroxymethyl)tetrahydro-2H-pyran-2-yloxy)biphenyl-2-yloxy)-3,4,5-trihydroxytetrahydro-2H-pyran-2-carboxylic acid formation at 100 mg/kg, po by UPLC-IT-TOF-MS analysis; type: ADME, organism-based; conditions: in vivo; procedure, shortened: as §3
[12] = Drug metabolism in Sprague-Dawley rat urine assessed as 5'-acryloyl-2'-hydroxy-5-propionylbiphenyl-2-yl hydrogen sulfate formation at 100 mg/kg, po by UPLC-IT-TOF-MS analysis; type: ADME, organism-based; conditions: in vivo
Procedure, shortened: (§4)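 Male/unspecified SD rats (n = 6) housed individually in metabolic cages, dosed orally at 100.0 mg/kg; controls given 0.5% CMC-Na orally. Plasma, urine and faeces collected. LC-IT-TOF-MS on C18 column at 30 °C, formic acid (0.05%) water/acetonitrile gradient 5–100% B over 18 min, 0.2 mL/min; positive and negative ion modes with automatic MS/MS.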

[13] = Drug metabolism in Sprague-Dawley rat feces assessed as 5-allyl-5'-(1-hydroxyallyl)-2'-((2S,3R,4S,5S,6R)-3,4,5-trihydroxy-6-(hydroxymethyl)tetrahydro-2H-pyran-2-yloxy)biphenyl-2-yl hydrogen sulfate formation at 100 mg/kg, po by UPLC-IT-TOF-MS analysis; type: ADME, organism-based; conditions: in vivo; procedure, shortened: as §3
[14] = Drug metabolism in Sprague-Dawley rat feces assessed as (2R,2'R,3S,3'S,4S,4'S,5R,5'R,6S,6'S)-6,6'-(5,5'-diallylbiphenyl-2,2'-diyl)bis(oxy)bis(2-(hydroxymethyl)tetrahydro-2H-pyran-3,4,5-triol) formation at 100 mg/kg, po by UPLC-IT-TOF-MS analysis; type: ADME, organism-based; conditions: in vivo; procedure, shortened: as §3
[15] = Drug metabolism in Sprague-Dawley rat plasma assessed as 1-(2'-hydroxy-5'-(1-hydroxyallyl)-6-((2S,3R,4S,5S,6R)-3,4,5-trihydroxy-6-(hydroxymethyl)tetrahydro-2H-pyran-2-yloxy)biphenyl-3-yl)prop-2-en-1-one formation at 100 mg/kg, po by UPLC-IT-TOF-MS analysis; type: ADME, organism-based; conditions: in vivo; procedure, shortened: as §3
[16] = Drug metabolism in Sprague-Dawley rat feces assessed as (2S,3R,4S,5S,6R)-2-(5,5'-diallyl-2'-methoxybiphenyl-2-yloxy)-6-(hydroxymethyl)tetrahydro-2H-pyran-3,4,5-triol formation at 100 mg/kg, po by UPLC-IT-TOF-MS analysis; type: ADME, organism-based; conditions: in vivo; procedure, shortened: as §3
[17] = Drug metabolism in Sprague-Dawley rat urine assessed as 5,5'-diallyl-2'-hydroxybiphenyl-2-yl hydrogen sulfate formation at 100 mg/kg, po by UPLC-IT-TOF-MS analysis; type: ADME, organism-based; conditions: in vivo; procedure, shortened: as §4
[18] = Drug metabolism in Sprague-Dawley rat plasma assessed as (2S,3S,4S,5R,6S)-6-(5,5'-diallyl-2'-methoxybiphenyl-2-yloxy)-3,4,5-trihydroxytetrahydro-2H-pyran-2-carboxylic acid formation at 100 mg/kg, po by UPLC-IT-TOF-MS analysis; type: ADME, organism-based; conditions: in vivo; procedure, shortened: as §3
[19] = Drug metabolism in Sprague-Dawley rat feces assessed as (2S,3S,4S,5R,6S)-6-(5,5'-diallyl-2'-methoxybiphenyl-2-yloxy)-3,4,5-trihydroxytetrahydro-2H-pyran-2-carboxylic acid formation at 100 mg/kg, po by UPLC-IT-TOF-MS analysis; type: ADME, organism-based; conditions: in vivo; procedure, shortened: as §3
[20] = Drug metabolism in Sprague-Dawley rat plasma assessed as 5,5'-diallylbiphenyl-2,2'-diol formation at 100 mg/kg, po by UPLC-IT-TOF-MS analysis; type: ADME, organism-based; conditions: in vivo; procedure, shortened: as §4

For `C=CCc1ccc(O)c(-c2cc(CC=C)ccc2O[C@@H]2O[C@H](CO)[C@@H](O)[C@H](O)[C@H]2O)c1`, which Activity (Mus musculus [1]) is on record?
Its Activity is “Dose-dependent effect”.

And the minimal effective dose (Mus musculus [2])?
The minimal effective dose was 10 mg/kg.

And the Activity (Mus musculus [3])?
Its Activity is “inactive”.

What about the Activity (Mus musculus [4]) of the same compound?
The Activity was “Active”.

And the Activity (Mus musculus [5])?
Its Activity is “Active”.

What about the Activity (Mus musculus [6]) of the same compound?
The Activity was “Active”.

And the Activity (Mus musculus [7])?
Its Activity is “Active”.

What about the Activity (Rattus norvegicus [8]) of the same compound?
The Activity was “Non-Toxic”.

And the Activity (Rattus norvegicus [9])?
Its Activity is “Non-Toxic”.

And the Drug metabolism [10]?
The Drug metabolism was “Metabolite_Notdetected”.

What about the Drug metabolism [11] of the same compound?
Its Drug metabolism is “Metabolite_Detected”.

And the Drug metabolism [12]?
The Drug metabolism was “Metabolite_Detected”.

And the Drug metabolism [13]?
The Drug metabolism was “Metabolite_Detected”.

And the Drug metabolism [14]?
The Drug metabolism was “Metabolite_Detected”.

What about the Drug metabolism [15] of the same compound?
The Drug metabolism was “Metabolite_Notdetected”.

And the Drug metabolism [16]?
Its Drug metabolism is “Metabolite_Detected”.

What about the Drug metabolism [17] of the same compound?
The Drug metabolism was “Metabolite_Notdetected”.

What about the Drug metabolism [18] of the same compound?
Its Drug metabolism is “Metabolite_Notdetected”.

And the Drug metabolism [19]?
Its Drug metabolism is “Metabolite_Notdetected”.

What about the Drug metabolism [20] of the same compound?
Its Drug metabolism is “Metabolite_Notdetected”.
